# Entries after “also recorded” stand apart in the source; their conditions may differ.
# Tests used:
# [1] = target: TbU1; settings: procyclic forms (PCF), ref De Koning and Jarvis (1998), Papageorgiou et al. (2005), Gudin et al. (2006), cited from earlier work; for Ki: read-out: Ki, U1; for Ki / Ki, U1: NE = no effect on uptake at concentration indicated
# [2] = test system: T. b. brucei bloodstream forms strain 427 WT; experiment: Alamar blue drug sensitivity assay, wild-type; type: cell-based, Trypanosoma brucei brucei; settings: for effect on bloodstream trypanosomes (in words): Alamar blue viability assay; for EC50: Trypanosoma brucei, read-out: EC50, WT, Mean, Alamar blue assay, wild-type sensitive control strain
# Outline: (§1)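 Bloodstream-form T. b. brucei s427 grown in HMI-9 with 10% FBS at 37°C under 5% CO2. Resistant lines were made by months of stepwise-increasing exposure to the analog, then cloned by limiting dilution. Viability was read by resazurin (Alamar blue) reduction. Thymidine rescue was tested by adding 100 μM thymidine.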
# [3] = test system: 5F-2′dURes T. b. brucei; experiment: Alamar blue drug sensitivity assay, 5F-2′dURes; type: cell-based, Trypanosoma brucei brucei; settings: for EC50: Trypanosoma brucei, read-out: EC50, 5F-2′dURes, Mean; for RF, 5F-2′dURes: resistance factor: IC50(resistant clone)/IC50(WT)
# Outline: as §1
# [4] = test system: 5FURes T. b. brucei; experiment: Alamar blue drug sensitivity assay, 5FURes; type: cell-based, Trypanosoma brucei brucei; settings: for EC50: Trypanosoma brucei, read-out: EC50, 5FURes, Mean; for RF, 5FURes: resistance factor: IC50(resistant clone)/IC50(WT)
# Outline: as §1
# [5] = test system: 5FOARes T. b. brucei; experiment: Alamar blue drug sensitivity assay, 5FOARes; type: cell-based, Trypanosoma brucei brucei; settings: for EC50: Trypanosoma brucei, read-out: EC50, 5FOARes, Mean; for RF, 5FOARes: resistance factor: IC50(resistant clone)/IC50(WT)
# Outline: as §1
# [6] = target: TbU3; experiment: [3H]-uridine transport in bloodstream forms; type: cell-based, Trypanosoma brucei brucei; settings: 2.5 μM [3H]-uridine
# [7] = test system: s427WT T. b. brucei bloodstream forms; experiment: Kinetic parameters of pyrimidine transport in wild-type bloodstream forms; type: cell-based, Trypanosoma brucei brucei; settings: [3H]-permeant; strain s427WT
# Outline: (§2)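 Log-phase cells were washed into HEPES/bicarbonate glucose buffer (pH 7.3) at 1 × 10^8/ml and mixed with an equal volume of [3H]-permeant, with or without unlabeled competitor, at ambient temperature. Uptake was stopped with ice-cold buffer containing saturating unlabeled permeant, then cells were spun through oil. Counts were corrected for nonspecific binding and Km, Vmax and Ki obtained by curve fitting. Runs were in triplicate. Thymidine: 10 μM label, 15 min. Orotic acid: 10 min.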
# [8] = test system: 5-FURes T. b. brucei; experiment: Pyrimidine transport in 5-FURes bloodstream forms; type: cell-based, Trypanosoma brucei brucei
# [9] = test system: TbU3 uracil transporter; experiment: [3H]-uracil transport in bloodstream forms; type: cell-based, Trypanosoma brucei brucei; settings: for Km: read-out: Km, U3, bloodstream forms (BSF), Km of the permeant itself
# [10] = test system: TbT1 (P1-type nucleoside transporter); experiment: [3H]-thymidine transport in bloodstream forms; type: cell-based, Trypanosoma brucei brucei; settings: bloodstream forms
# [11] = test system: T. b. brucei bloodstream forms; experiment: Uptake of other radiolabeled pyrimidines by wild-type bloodstream forms; type: cell-based, Trypanosoma brucei brucei; settings: over 15 min; 2.5 μM [3H]-2′-deoxycytidine, 0.25 μM [3H]-cytosine, 1 μM [3H]-thymine
# [12] = test system: TbU3; experiment: [3H]-2′deoxyuridine transport in bloodstream forms; type: cell-based, Trypanosoma brucei brucei
# [13] = test system: P1-type nucleoside transporter; experiment: [3H]-inosine uptake in bloodstream forms; type: cell-based, Trypanosoma brucei brucei; settings: read-out: Km of inosine uptake; n = 3
# Outline: as §2
compound,measurement,setting,value
Cn1c(=O)cc[nH]c1=O [3-Methyluracil],Ki,[1],1620 ± 350 µM
Nc1ncnc2c1ncn2[C@@H]1O[C@H](CO)[C@@H](O)[C@H]1O [Adenosine],"Ki, U1",[1],"NE, 1000"
Cn1ccc(=O)[nH]c1=O [1-Methyluracil],"Ki, U1",[1],"NE, 10000"
"O=C1CCNC(=O)N1 [5,6-Dihydrouracil]",Ki,[1],830 ± 200 µM
C[C@H]1O[C@@H](n2cc(F)c(=O)[nH]c2=O)[C@H](O)[C@@H]1O [5-fluoro-5′deoxyuridine],effect on bloodstream trypanosomes (in words),[2],no effect up to at least 1 mM
O=c1[nH]ccc(=S)[nH]1 [4-Thiouracil],Ki,[1],22 ± 7 µM
Nc1nc2c(ncn2[C@@H]2O[C@H](CO)[C@@H](O)[C@H]2O)c(=O)[nH]1 [Guanosine],"Ki, U1",[1],"NE, 1000"
O=c1[nH]c(=O)c2[nH]c(=O)[nH]c2[nH]1 [Uric acid],"Ki, U1",[1],"NE, 1000"
"O=c1ccn([C@H]2CC[C@@H](CO)O2)c(=O)[nH]1 [2’,3′-dideoxyuridine, 2′,3′-dideoxyuridine]",effect on bloodstream trypanosomes (in words),[2],no effect up to at least 1 mM
"O=c1[nH]c(=O)n([C@H]2C[C@H](O)[C@@H](CO)O2)cc1Cl [5Cl-2’-dUrd, 5-chloro-2′-deoxyuridine]",EC50,[3],22 µM
same,"RF, 5F-2′dURes",[3],0.4
same,fold more sensitive than wild-type,[4]; 5-FURes,15 fold
same,EC50,[4],3.7 µM
same,"RF, 5FURes",[4],0.07
same,EC50,[5],91 µM
same,"RF, 5FOARes",[5],1.7
same,EC50,[2],54 µM
"O=C(O)c1[nH]c(=O)[nH]c(=O)c1F [5-Fluoroorotic acid, 5-fluoroorotic acid]",EC50,[3],13.3 µM
same,"RF, 5F-2′dURes",[3],0.94
same,EC50,[4],98 µM
same,"RF, 5FURes",[4],6.9
same,EC50,[5],1180 µM
same,"RF, 5FOARes",[5],83
same,EC50,[2],14.1 µM
Nc1nc(=O)n([C@@H]2O[C@H](CO)[C@@H](O)[C@H]2O)cc1F [5-fluorocytidine],effect on bloodstream trypanosomes (in words),[2],no effect up to at least 1 mM
Cc1cn([C@H]2CC[C@@H](CO)O2)c(=O)[nH]c1=O [3′-deoxythymidine],effect on bloodstream trypanosomes (in words),[2],no effect up to at least 1 mM
O=c1ccn([C@@H]2O[C@H](CO)[C@@H](O)[C@H]2O)c(=S)[nH]1 [2-thiouridine],effect on bloodstream trypanosomes (in words),[2],no effect up to at least 1 mM
C[C@H]1O[C@@H](n2ccc(=O)[nH]c2=O)[C@H](O)[C@@H]1O [5′-deoxyuridine],effect on bloodstream trypanosomes (in words),[2],no effect up to at least 1 mM
O=c1cc[nH]c(=O)[nH]1 [Uracil],Ki,"[6]; read-out: Ki for inhibition of [3H]-uridine uptake, n = 3",1.6 ± 0.2 µM
same,Km,"[1]; read-out: Km, U1, bold entry",0.46 ± 0.09 µM
same,Km,[7],1.5 ± 0.3 µM
same,Vmax,[7],0.27 ± 0.05 pmol (10^7 cells)^−1s^−1
same,Km,"[8]; [3H]-permeant, strain 5-FURes",0.66 ± 0.15 µM
same,Vmax,"[8]; [3H]-permeant, strain 5-FURes",0.16 ± 0.02 pmol (10^7 cells)^−1s^−1
same,reduction of [3H]-uracil transport by unlabeled uracil,"[9]; 0.15 μM [3H]-uracil, 1 mM unlabeled uracil",> 97%
same,rate of [3H]-uracil transport,"[9]; 0.15 μM [3H]-uracil, linear for at least 120 s",0.034 ± 0.002 pmol (10^7 cells)^−1s^−1
same,Vmax of uracil transport,[9]; mean of six triplicate experiments,0.14 ± 0.03 pmol × 10^7 cells^−1 × s^−1
same,Km,[9],0.54 ± 0.11 µM
same,effect on [3H]-thymidine transport (in words),[10],failing to reach 50% inhibition even at 2.5 mM
Cc1c[nH]c(=O)[nH]c1=O [Thymine],Ki,[1],> 1000 µM
same,accumulation of radiolabeled permeant (in words),[11],did not detectably accumulate
same,effect on [3H]-thymidine transport (in words),[10],little or no effect
O=c1nccc[nH]1 [2-Pyrimidone],Ki,[1],5400 ± 1300 µM
Nc1nc2nc[nH]c2c(=O)[nH]1 [Guanine],Ki,[1],> 25 µM
O=c1[nH]cnc2nc[nH]c12 [Hypoxanthine],"Ki, U1",[1],"NE, 1000"
same,"Ki, U3",[9],"NE, 1000"
O=c1[nH]cc(Cl)c(=O)[nH]1 [5-Chlorouracil],Ki,[1],900 ± 140 µM
Nc1ncnc2[nH]cnc12 [Adenine],"Ki, U1",[1],"NE, 1000"
N=C(N)c1ccc(OCCCCCOc2ccc(C(=N)N)cc2)cc1 [Pentamidine],EC50,[3],0.0079 µM
same,"RF, 5F-2′dURes",[3],1.0
same,EC50,[4],0.0073 µM
same,"RF, 5FURes",[4],0.94
same,EC50,[5],0.017 µM
same,"RF, 5FOARes",[5],2.2
same,EC50,[2],0.0078 µM
O=c1[nH]cc([N+](=O)[O-])c(=O)[nH]1 [5-Nitrouracil],"Ki, U1",[1],"NE, 1000"
Sc1ncccn1 [2-Mercaptopyrimidine],"Ki, U1",[1],"NE, 500"
O=c1ccnc[nH]1 [4(3H)Pyrimidone],Ki,[1],1670 ± 180 µM
"Nc1nc(=O)n([C@H]2C[C@H](O)[C@@H](CO)O2)cc1F [5Fl-2’-Ctd, 5-fluoro-2′-deoxycytidine]",EC50,[3],> 5000 µM
same,"RF, 5F-2′dURes",[3],>100
same,EC50,[4],55 µM
same,"RF, 5FURes",[4],1.1
same,EC50,[5],126 µM
same,"RF, 5FOARes",[5],2.6
same,EC50,[2],49.4 µM
same,reduction of sensitivity by addition of 100 μM thymidine,[2]; wild-type,78 fold
O=c1[nH]c(=S)ccn1[C@@H]1O[C@H](CO)[C@@H](O)[C@H]1O [4-thiouridine],effect on bloodstream trypanosomes (in words),[2],no effect up to at least 1 mM
Cc1cc(=O)[nH]c(=O)[nH]1 [6-Methyluracil],Ki,[1],> 2500 µM
"O=c1ccn([C@H]2C[C@H](O)[C@@H](CO)O2)c(=O)[nH]1 [2’Deoxyuridine, 2′-deoxyuridine]",Km,[7],810 ± 310 µM
same,Vmax,[7],1.3 ± 0.7 pmol (10^7 cells)^−1s^−1
same,Km,[9],810 ± 130 µM
same,rate of [3H]-2′deoxyuridine uptake,[12]; 0.5 μM [3H]-2′deoxyuridine,0.00045 pmol (10^7 cells)^−1s^−1
same,rate of [3H]-2′deoxyuridine transport,"[12]; 5 μM [3H]-2′deoxyuridine, linear over 4 min",0.0051 ± 0.0003 pmol/10^7 cells/s
same,inhibition of [3H]-2′deoxyuridine transport by unlabeled 2′-deoxyuridine,"[12]; 5 μM label, 2.5 mM unlabeled",76%
"O=c1[nH]cc(F)c(=O)[nH]1 [5-Fluorouracil, 5-fluorouracil]",EC50,[3],76.1 µM
same,"RF, 5F-2′dURes",[3],2.1
same,Ki,[1],3 ± 0.8 µM
same,Km,[7],2.5 ± 0.01 µM
same,Vmax,[7],0.27 ± 0.02 pmol (10^7 cells)^−1s^−1
same,reduction of [3H]-5-FU transport in 5-FURes relative to wild-type,"[8]; 0.5 μM [3H]-5-FU, n = 3",76% ± 6
same,Km,"[8]; [3H]-permeant, strain 5-FURes",2.3 ± 0.4 µM
same,effect on [3H]-thymidine transport (in words),[10],little or no effect
same,EC50,[4],4710 µM
same,"RF, 5FURes",[4],131
same,EC50,[5],448 µM
same,"RF, 5FOARes",[5],13
same,EC50,[2],35.9 µM
Nc1ccn([C@H]2C[C@H](O)[C@@H](CO)O2)c(=O)n1 [2′-deoxycytidine],accumulation of radiolabeled permeant (in words),[11],just detectable accumulation
O=c1ccn([C@@H]2O[C@H](CO)[C@@H](O)[C@H]2O)c(=O)[nH]1 [Uridine],rate of [3H]-uridine transport,[6]; 0-30 min,0.0043 ± 0.0003 pmol(10^7 cells)^−1s^−1
same,Ki,[1],33 ± 5 µM
same,Km,[7],9500 ± 2700 µM
same,Vmax,[7],16 ± 4 pmol (10^7 cells)^−1s^−1
same,Ki,"[8]; read-out: Ki for [3H]-uracil transport in 5-FURes, n = 3",~10000 µM
same,inhibition of [3H]-uracil uptake,"[9]; 10 mM of the nucleoside, 0.15 μM [3H]-uracil",~ 50%
same,Km,[9],9500 ± 2700 µM
O=c1cc[nH]c(=S)[nH]1 [2-Thiouracil],Ki,[1],640 ± 110 µM
O=c1cn[nH]c(=O)[nH]1 [6-Azauracil],EC50,[3],1100 µM
same,"RF, 5F-2′dURes",[3],1.2
same,Ki,[1],~1000 µM
same,EC50,[4],157 µM
same,"RF, 5FURes",[4],0.16
same,EC50,[5],1390 µM
same,"RF, 5FOARes",[5],1.4
same,EC50,[2],958 µM
O=c1[nH]cnc2c1ncn2[C@@H]1O[C@H](CO)[C@@H](O)[C@H]1O [Inosine],"Ki, U1",[1],"NE, 1000"
same,Km,[13],0.89 ± 0.15 µM
Nc1cc[nH]c(=O)n1 [Cytosine],"Ki, U1",[1],"NE, 1000"
same,accumulation of radiolabeled permeant (in words),[11],did not detectably accumulate
O=c1ccn([C@@H]2O[C@H](CO)C[C@H]2O)c(=O)[nH]1 [3′-deoxyuridine],effect on bloodstream trypanosomes (in words),[2],no effect up to at least 1 mM
O=c1[nH]c(=O)n([C@@H]2O[C@H](CO)[C@@H](O)[C@H]2O)cc1F [5-fluorouridine],effect on bloodstream trypanosomes (in words),[2],no effect up to at least 1 mM; also recorded: no effect on trypanosome growth
Nc1nc(=O)[nH]cc1F [5-fluorocytosine],effect on bloodstream trypanosomes (in words),[2],no effect up to at least 1 mM
O=C1C=CNC(=O)C1 [3-Deazauracil],Ki,[1],> 2500 µM

# From PMC4857052 (Molecular pharmacology, 2012)
